In brackets after ≈: the same amount, converted by molar mass.
Columns and labels:
Format in all cases: functional
[1] = test system: Micrococcus luteus; assay: Antimicrobial activity against Sarcina lutea CMCC 28001 after 24 hrs by broth microdilution method; settings: CMCC 28001, 24 h
Method in brief: (§1)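 Broth microdilution in Mueller-Hinton broth. Compounds tested across a doubling-dilution series, with cefoperazone as the positive control. Plates incubated 24 h at 37 °C. MIC taken as the lowest concentration showing no visible bacterial growth.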

[2] = test system: Staphylococcus aureus; assay: Antimicrobial activity against Staphylococcus aureus CMCC 26112 after 24 hrs by broth microdilution method; settings: CMCC 26112, 24 h; method in brief: as §1
[3] = test system: Klebsiella pneumoniae; assay: Antimicrobial activity against Klebsiella pneumoniae CMCC 46117 after 24 hrs by broth microdilution method; settings: CMCC 46117, 24 h; method in brief: as §1

MIC [1]	MIC [2]	MIC [3]	SMILES
> 64 µg/mL	> 64 µg/mL	8 µg/mL (≈ 17 µM)	CCCC[C@H](CC(=O)NO)C(=O)N[C@H](c1nc2cc(C(=O)N3CCCCC3)ccc2[nH]1)C(C)C
16 µg/mL (≈ 31.4 µM)	32 µg/mL (≈ 62.8 µM)	16 µg/mL (≈ 31.4 µM)	CCCC[C@H](CC(=O)NO)C(=O)N[C@H](c1nc2cc(C(=O)Nc3ccc(OC)cc3)ccc2[nH]1)C(C)C
8 µg/mL (≈ 20.5 µM)	8 µg/mL (≈ 20.5 µM)	8 µg/mL (≈ 20.5 µM)	CCCC[C@H](CC(=O)NO)C(=O)N[C@H](c1nc2cc(OC)ccc2[nH]1)C(C)C
8 µg/mL (≈ 21.4 µM)	8 µg/mL (≈ 21.4 µM)	4 µg/mL (≈ 10.7 µM)	CCCC[C@H](CC(=O)NO)C(=O)N[C@H](c1nc2cc(C)ccc2[nH]1)C(C)C
4 µg/mL (≈ 11.1 µM)	2 µg/mL (≈ 5.55 µM)	0.5 µg/mL (≈ 1.39 µM)	CCCC[C@H](CC(=O)NO)C(=O)N[C@H](c1nc2ccccc2[nH]1)C(C)C
64 µg/mL (≈ 132 µM)	64 µg/mL (≈ 132 µM)	32 µg/mL (≈ 65.9 µM)	CCCC[C@H](CC(=O)NO)C(=O)N[C@H](c1nc2cc(C(=O)NC3CCCCC3)ccc2[nH]1)C(C)C
16 µg/mL (≈ 33.8 µM)	16 µg/mL (≈ 33.8 µM)	8 µg/mL (≈ 16.9 µM)	CCCC[C@H](CC(=O)NO)C(=O)N[C@H](c1nc2cc(C(=O)N3CCOCC3)ccc2[nH]1)C(C)C
0.25 µg/mL (≈ 0.387 µM)	0.25 µg/mL (≈ 0.387 µM)	0.25 µg/mL (≈ 0.387 µM)	CCN1CCN(C(=O)N[C@@H](C(=O)N[C@@H]2C(=O)N3C(C(=O)O)=C(CSc4nnnn4C)CS[C@H]23)c2ccc(O)cc2)C(=O)C1=O [CEFOPERAZONE]
